High-throughput results from PubChem.
TAAR1 ag – human TAAR1 agonists, primary screen, Fluo-8 calcium fluorescence, CHO RD-HGA16 cells | Trace amine-associated receptor 1 (Homo sapiens), Q96RJ0 | vehicle wells 0%, saturating PEA agonist 100% | activation, % at 3 µM | 360,000 compounds, 0.99% hits | AID 624467, 2012;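 active = activation above the mean activation of all test compounds in the run plus 3 SD, cut at about 38% in these data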
Target sequence (Q96RJ0 whole entry, looked up): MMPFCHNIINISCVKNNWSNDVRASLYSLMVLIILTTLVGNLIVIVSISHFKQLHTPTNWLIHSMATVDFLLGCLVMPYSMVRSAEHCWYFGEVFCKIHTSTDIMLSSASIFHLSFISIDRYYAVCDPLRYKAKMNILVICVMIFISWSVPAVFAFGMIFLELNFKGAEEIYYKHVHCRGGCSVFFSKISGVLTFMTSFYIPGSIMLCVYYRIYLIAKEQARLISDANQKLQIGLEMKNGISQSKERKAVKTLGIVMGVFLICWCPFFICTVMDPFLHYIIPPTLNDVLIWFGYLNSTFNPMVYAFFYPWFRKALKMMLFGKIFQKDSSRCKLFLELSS
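Assay system – CHO-derived RD-HGA16 cells with stable Gα16 and human TAAR1 · Compound dosing – one-point dosing at 3 µM (nominal) · Incubation – 17-24 h seeding, 75 min 37 °C dye, 30 min RT · Measured by – kinetic Fluo-8 calcium fluorescence · Control set – DMSO vehicle as 0%, PEA at EC100 as 100% · Repeats – single well for each compound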
Platelet DG rel – inhibitors of platelet dense granule secretion, primary screen, cell-based, MLPCN, human platelets; human platelet-rich plasma, SFLLRN dense granule ATP release, luminescence; inhibition, %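 (compounds screened at 7.5 µM in platelet-rich plasma)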; 300,000 compounds, 0.22% hits;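 active = mean replicate score, as percent of positive control, at or above 50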
Rce1 inh – yeast Rce1p protease inhibitors, primary screen, biochemical, fluorescence, cell-free homogeneous; yeast membranes, quenched prenylated peptide cleavage fluorescence; CAAX prenyl protease 2 (Saccharomyces cerevisiae (strain ATCC 204508 / S288c)), Q03530; calls only; 290,000 compounds, 0.27% hits;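 active = fall in fluorescence gain of 50% or more versus controls, with final raw signal at or below 3038400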
Target sequence (Q03530 whole entry, looked up): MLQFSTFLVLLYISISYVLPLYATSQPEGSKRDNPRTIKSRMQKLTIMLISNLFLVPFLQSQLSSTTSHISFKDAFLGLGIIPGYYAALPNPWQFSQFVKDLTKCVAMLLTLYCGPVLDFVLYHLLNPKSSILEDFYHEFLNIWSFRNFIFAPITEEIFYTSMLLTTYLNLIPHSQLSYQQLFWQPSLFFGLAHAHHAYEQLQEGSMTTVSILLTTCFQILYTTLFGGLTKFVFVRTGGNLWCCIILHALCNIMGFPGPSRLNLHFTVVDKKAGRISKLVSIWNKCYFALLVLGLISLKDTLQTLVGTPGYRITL
VLA-4 inh – inhibition in human VLA-4 binding assay, primary screen, VLA-4 allosteric modulator project, MLPCN library, flow cytometry, VLA-4 expressing cells; Integrin alpha-4 (Homo sapiens), P13612; ligand binding flow cytometry; inhibition, % (about 7 µM as worked out from the volumes in the protocol); 330,000 compounds, 0.2% hits; AID 2557, 2010; in the data active = inhibition above about 50%
TAAR1 antagonist – human TAAR1 antagonists, primary screen, Fluo-8 calcium fluorescence, CHO RD-HGA16 cells; antagonist; inhibition, % at 3 µM; 360,000 compounds, 1.5% hits; AID 624466, 2012;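 active = inhibition above a per-plate cutoff, the mean inhibition of test compounds on that plate plus 3 SD, cut at about 49% in these data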
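Assay system: CHO-derived RD-HGA16 cells stably expressing human TAAR1 plus Gα16. Timing: 140 s kinetic read after compound, 140 s after agonist. Technique: kinetic Fluo-8 calcium fluorescence measurement. Measure: % inhibition of agonist calcium response.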
A number is an active result; – = inactive; · = no result shown; + = active, no number. Only some compounds are listed: those with a hit (about 2.6% of all), similar ones and a draw of the others.

SMILES	TAAR1 ag	Platelet DG rel	Rce1 inh	VLA-4 inh	TAAR1 antagonist
CCC(CC)NC(=O)c1oc2ccccc2c1COc1ccccc1	–	–	–	–	–
COc1cccc(CNc2ccc3[nH]c(=O)[nH]c3c2)c1OCc1ccc(F)cc1	–	–	–	–	50.1
O=C(CNC(=O)c1ccc2c(c1)OCO2)N/N=C/c1cccc([N+](=O)[O-])c1	–	–	–	–	–
CC(=O)Oc1ccc(OC(C)=O)c2c1CC1(C)OC1(C)C2 (centres undefined)	–	·	·	·	–
O=S(=O)(Nc1ccc(-c2ccc3nncn3n2)cc1)c1ccccc1Cl	–	60.9	–	–	–
CNc1nc(-c2ccc3c(c2)CCN3C(=O)c2ccccc2F)c(C)s1	–	–	–	–	–
Cc1cc(C)nc(N2CCC(C(=O)Nc3ccc4c(c3)OCO4)CC2)n1	–	–	·	–	–
Cc1ccc2[nH]c(O)c(N=NC(=O)c3ccc(NS(=O)(=O)c4cccs4)cc3)c2c1	–	–	–	–	–
O=[N+]([O-])c1ccc(NCCCc2ccccc2)cc1	–	·	·	·	52.4
COc1ccc(NC(=O)CCS(=O)(=O)c2ccc3nc(C)sc3c2)cc1OC	–	74.4	–	–	–
COc1ccc(-n2nc(C(=O)NCC(=O)NCc3ccc(F)cc3)c3ccccc3c2=O)cc1	–	–	+	–	–
CC1CC(C)CN(C(=O)Nc2ccccc2F)C1 (centres undefined)	–	–	–	–	–
O=C1NC(=O)C2(CCC(C(=O)O)C2)N1 (centres undefined)	–	49.7	–	–	–
COc1ccc(OCC(=O)Nc2ccc(NC(=O)c3ccccc3Cl)c(OC)c2)cc1	–	–	–	–	–
CCCCNc1c(-c2ccc(SC(C)CC)cc2)nc2ccccn12 (centres undefined)	–	–	–	–	96.4
Cc1nn(-c2ccccc2)c(Cl)c1CN(C(=O)CCl)c1ccc(Cl)cc1	–	–	–	–	60.4
CCc1nc2ccc(C(=O)N(C)CCN(C)C)cn2c1N(C)CCC(C)C	–	·	·	·	–
Cc1cncn1CCc1nc2c3ccccc3nc(SCC(=O)Nc3cccc(Cl)c3)n2n1	–	–	–	–	–
Cc1cccc2c(N=NC(=O)c3ccc(NS(=O)(=O)c4cccs4)cc3)c(O)[nH]c12	–	·	·	–	56.2
CCCCN1C(=O)C(CC(=O)NC2CC2)CC(C(=O)N2CCOCC2)=C1C (centres undefined)	–	·	·	·	–
O=C(Nc1ccc(N2CCOCC2)c(Cl)c1)c1cc2ccccc2o1	·	–	+	–	·
NC(=O)c1sc2nc(N3CCCCC3)c3c(c2c1N)CCCC3	–	–	+	–	–
COc1cccc(-c2nn(-c3ccccc3)cc2C(=O)O)c1	–	62.4	–	–	–
COc1cc(CCCN2CCNC[C@@H]2CC2CCCCC2)cc(OC)c1OC	–	·	·	–	–
CSc1nc2c(c(-c3ccc(O)cc3)c1C#N)CCC2	–	63.4	–	–	–
SMILES	TAAR1 ag	Platelet DG rel	Rce1 inh	VLA-4 inh	TAAR1 antagonist
N/C(=N\N=C\c1cccc(O)c1)c1nonc1N	–	70.1	–	–	–
Cc1ccc(N(C(=O)c2snc(C(N)=O)c2N)C(C(=O)NCC2CCCO2)c2ccc3ncccc3c2)cc1 (centres undefined)	–	–	–	·	–
COc1ccc2c(C(=O)c3ccc(Cl)cc3)n(CCCC(N)=O)[n+]([O-])c2c1	–	–	–	–	–
c1ccc(-n2cnnc2SCc2cn3cccnc3n2)cc1	–	–	+	–	–
CC(C)c1nc(CNC(=O)CC2C(=O)NCCN2Cc2ccccc2)cs1 (centres undefined)	–	·	·	·	–
COc1ccc(/C=N/Nc2ccccn2)cc1O	–	80.1	–	–	–
Cc1cc(OCc2cn(CC(=O)c3ccc(O)cc3)nn2)ccc1[N+](=O)[O-]	–	·	·	·	–
N/C(=N\OCc1ccc([N+](=O)[O-])cc1)c1ccccn1	·	63	·	–	·
NS(=O)(=O)c1ccc(CNC(=O)c2ccc(NS(=O)(=O)c3ccc4[nH]c(=O)[nH]c4c3)cc2)cc1	–	–	–	–	–
COc1cccc(CNC(=O)Cc2csc(NC(=O)Nc3ccccc3OC)n2)c1	–	–	–	–	50
O=C(Oc1ccc(Cl)cc1)c1ccc(COC(=O)c2cnccn2)cc1	·	62.7	–	–	·
CC(C)NC(=O)C1(C)CN(S(C)(=O)=O)CC(=O)N1Cc1ccco1 (centres undefined)	–	·	·	·	–
CCCc1cc(C(=O)Nc2ccc(C(=O)c3ccc(F)cc3)cc2)n(C)n1	·	–	–	–	·
O=C(N/N=C/c1ccccc1)C(=O)N/N=C/c1ccccc1	–	–	–	–	–
O=[N+]([O-])c1ccc(-c2csc(N3CCc4ccccc4C3)n2)cc1	39.5	–	–	–	–
CCOc1ccc(OCc2ccc(C(=O)NCc3cccnc3)o2)cc1	–	70	–	–	–
S=C(NCCCc1ccccc1)NCc1ccccc1	–	·	–	–	–
CN(C)S(=O)(=O)c1ccc(C(=O)NN2C(=O)NC3(CCCCC3)C2=O)cc1	–	·	·	·	–
Cc1ccc(S(=O)(=O)Cc2cn3cccnc3n2)cc1	–	–	+	·	–
COc1ccccc1NC(=O)Nc1nc(CC(=O)NCc2ccc(F)cc2)cs1	–	–	–	–	52
COC(=O)c1cc(C)nc2c1c(C)nn2-c1ccccc1	–	·	·	–	–
C[C@]12C=CC(=O)C=C1CC[C@H]1[C@@H]3C[C@@H](O)[C@](O)(C(=O)CO)[C@@]3(C)C[C@H](O)[C@@]12F	–	–	–	–	–
CCOc1cc(OCC)cc(C(=O)N2CCC[C@@H]2C(=O)N2CCC[C@H]2C(=O)NCc2ccncc2)c1	–	·	·	·	–
O=C(CCCN1CCN(c2ccccc2)CC1)c1ccc(F)cc1	–	·	·	·	–
COc1ccc(OC)c(/C=N\NC(=O)c2cc3c(ccc4ccccc43)o2)c1	–	–	–	–	–
